This is a sample that favours compounds with a hit; in the whole collection about 3.1% have one here.
hERG rescue = hERG (human) protection from proarrhythmic block | Q12809 | CHO-hERG, FluxOR thallium flux, dofetilide IC70 present | activation (rescue from dofetilide block), less the hit threshold, % at 10 µM | actives 0.51% (n = 310,000);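 active means activation above the mean of controls blocked by dofetilide plus 5 SD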;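 further: thallium influx through hERG after potassium depolarization seen as dye fluorescence rise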
KCNQ1 pot = potentiators or activators of human KCNQ1 potassium channel | P51787 | B-score at 10 µM | AID 2648 | CHO-K1 KCNQ1, thallium flux FluxOR fluorescence; hits give high values | actives 0.35% (n = 310,000);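 active means fluorescence ratio B-score, a plate-corrected score, at least three library SD, with initial intensity B-score within 5 SD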
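assay system = CHO-K1 cells stably expressing KCNQ1 | medium = assay buffer, equal DMSO in all wells | timing = 37 °C overnight plating, 90-min dark dye load, 20-min compound pretreatment | measured by = kinetic FluxOR thallium fluorescence, 10-s 1-Hz baseline, 110-s post-stimulus read | measure = fluorescence change relative to baseline, converted to B score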
KCNK3 inh = human KCNK3 channel inhibition, primary screen; O14649; CHO-KCNK3 thallium flux, FluxOR fluorescence; hits give low values; B-score at 10 µM; actives 0.84% (n = 340,000);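 active means B-score under library mean minus 4 SD, starting fluorescence ratio at most library mean plus 5 SD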;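 further: more negative B-score means stronger inhibition of thallium flux through KCNK3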
KCNQ1 block = blocks the human KCNQ1 potassium channel; actives 1.3% (n = 310,000); CHO-K1 KCNQ1, FluxOR thallium flux fluorescence; hits give high values; B-score at 10 µM;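 active means compounds whose thallium flux B-score, printed positive for inhibition, exceeds three library SD while starting fluorescence stays within three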;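 further: channel opened by potassium depolarization with thallium stimulus after 20 min compound exposure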
KCNK9 block = human KCNK9 channel inhibition | B-score at 10 µM | AID 488922 | Q9NPC2 | actives 1.2% (n = 310,000) | HEK293 KCNK9, FluxOR thallium flux fluorescence; hits give low values;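 active means ratio B-score over 3 SD below the library mean, with starting fluorescence within 5 SD of its mean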;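 further: negative B-score means less thallium flux so channel inhibition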
Target sequence (Q9NPC2 whole entry, looked up): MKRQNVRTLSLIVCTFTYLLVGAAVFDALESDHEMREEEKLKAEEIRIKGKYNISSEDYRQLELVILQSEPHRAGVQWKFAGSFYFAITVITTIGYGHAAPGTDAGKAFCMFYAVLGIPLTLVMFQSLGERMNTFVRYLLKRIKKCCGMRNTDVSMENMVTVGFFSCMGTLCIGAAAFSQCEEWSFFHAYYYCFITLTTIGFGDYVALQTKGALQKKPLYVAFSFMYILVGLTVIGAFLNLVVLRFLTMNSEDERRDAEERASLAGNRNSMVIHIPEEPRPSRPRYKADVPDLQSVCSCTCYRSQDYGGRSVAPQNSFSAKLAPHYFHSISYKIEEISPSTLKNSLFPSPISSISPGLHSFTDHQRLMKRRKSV
Active calls of the source: *; i = inactive; x = not tested or not shown.

SMILES | hERG rescue | KCNQ1 pot | KCNK3 inh | KCNQ1 block | KCNK9 block
Cc1c(-c2ccn[nH]2)cc(NC(=O)c2ccc(Cl)cc2)c(=O)n1N | 5.0* | i | i | i | i
Cc1onc(-c2ccccc2)c1C(=O)NNC(=S)NC(=O)c1ccc(Br)cc1 | -16 | 34* | i | i | i
Cc1ccc(C(=O)NCCCN2CCOCC2)c(Cl)c1 | -8 | i | i | i | i
O=C(Nc1nc(=O)c2ccccc2s1)c1ccc(Cl)cc1 | 43* | 36* | i | i | i
O=C(NC(=S)N1CCCCCC1)c1ccccc1 | 5.8* | i | i | i | i
O=CN1CCCN(Cc2nc(Cc3ccccc3F)no2)CC1 | 1 | i | i | i | i
O=C1CC(N2CCCc3ccccc32)C(=O)N1c1ccccc1Cl (stereo not drawn) | -6 | i | i | i | i
CCCOC(=S)NC(=O)c1sc2ccccc2c1Cl | 15* | 49* | i | i | i
CCCOc1ccc(/C=N/NC(=O)CN2CCCCC2)cc1OCC | -6 | i | i | i | i
O=C1C=CC(=O)c2c(O)c(N3CCN(CCO)CC3)c(Cl)c(O)c21 | x | x | -11* | x | x
Cc1ccc(-c2[nH]nc3c2C(c2cccnc2)C(C#N)=C(N)O3)cc1 (stereo not drawn) | 5.0* | i | i | i | i
COc1cc(/C=C2/OC(=O)c3cc([N+](=O)[O-])ccc32)cc(OC)c1OC | 11* | i | i | i | i
CCOCCCN(Cc1cc2cc(C)cc(C)c2[nH]c1=O)C(=O)N(CC)CC | -15 | i | i | i | i
COc1ccc(NC(=O)c2cc(-c3ccccn3)nc3ccccc23)cc1S(=O)(=O)N(C)C | x | x | i | x | x
CC(NC(=O)c1ccc(S(=O)(=O)Nc2ccccc2Cl)cc1)c1ccncc1 (stereo not drawn) | x | x | i | x | x
COC(=O)c1ccc(C(NC(=O)OCc2ccccc2)/C(C)=C/[C@@H](C)C(=O)NCc2ccc(-c3ccccc3)cc2)cc1 (stereo partly drawn) | -14 | i | i | i | i
Cc1ccccc1NS(=O)(=O)c1cc(C(=O)Nc2ccccc2-c2ccccc2)ccc1Cl | -5 | i | i | i | -7.2*
CC(C)=CCc1c(O)c(CC=C(C)C)c2c(c1O)C(=O)CC(c1ccc(O)cc1)O2 (stereo not drawn) | -4 | i | i | 8* | i
Cc1nn(-c2ccccc2)c(N)c1Sc1ccccc1[N+](=O)[O-] | -9 | i | i | i | i
Cc1ccc(NC(=O)CSc2ncc3ccccn23)cc1C | 5.9* | i | i | i | i
Cc1ccccc1C(=O)NNC(=S)NC(=O)c1ccc(Cl)cc1Cl | -15 | 15* | i | i | i
CN(c1ccccc1)S(=O)(=O)c1cccc(NC(=O)c2ccc(Cl)c([N+](=O)[O-])c2)c1 | x | x | -11* | x | x
OC(CCN1CCOCC1)c1ccccc1 (stereo not drawn) | 9.3* | i | i | i | i
COc1cccc(-n2c(SC)nnc2-c2c[nH]c3ccccc23)c1 | -8 | i | i | i | i
C=CCN1C(=O)/C(=C/C=C2/N(CC)c3ccc(S(=O)(=O)N(C)C)cc3N2CC)SC1=S | -17 | i | i | 9* | i
SMILES | hERG rescue | KCNQ1 pot | KCNK3 inh | KCNQ1 block | KCNK9 block
O=C(Nc1ccc(Cl)c(Cl)c1)c1ccncc1 | -11 | i | i | i | i
COc1ccc(C)cc1Cn1nnc2ccccc21 | -3 | i | i | i | i
N#Cc1c(-c2ccccc2)nc(SCC(=O)N(c2ccccc2)c2ccccc2)[nH]c1=O | -11 | i | i | i | i
N#CCCCc1cc2ccccc2cn1 | x | x | i | x | x
CCCCn1c(N)c(N(CCOC)C(=O)c2ccc(COc3ccccc3)o2)c(=O)[nH]c1=O | -10 | i | i | i | i
O=C(Nc1ccc([N+](=O)[O-])cc1)/C(=C/c1cccc([N+](=O)[O-])c1)NC(=O)C1CCCCC1 | -4 | i | i | i | -6.9*
OC1(c2ccc(Br)cc2)CN(c2ccccc2)C2=[N+]1CCS2 (stereo not drawn) | -18 | i | i | i | i
COCCCN1CCN(C2Cc3ccccc3Sc3ccc(Cl)cc32)CC1 (stereo not drawn) | -26 | i | i | i | i
CC1CCCCN1c1ccc(N)cc1C(N)=O (stereo not drawn) | -7 | i | i | i | i
FC(F)Sc1ccc(NC(=S)NCC2CCCCC2)cc1 | -16 | i | i | 9* | -7.3*
C[n+]1c2n(c3ccccc31)N=C(c1ccc(-c3ccccc3)cc1)CS2 | -25 | i | i | 12* | i
CCOC(=O)C1=NN(C(=O)c2ccccc2)C(O)(c2ccc(C)cc2)C1 (stereo not drawn) | 7.4* | i | i | i | i
NNC(=O)CNc1ccccc1Cl | 5.6* | i | i | i | i
CC(C)N(Cc1ccccc1)C(=S)NC(=O)C1(C)CC1(Cl)Cl (stereo not drawn) | 21* | 26* | i | i | i
COc1ccc(CNC(=O)CN(Cc2ccc(F)cc2)C(=O)c2csnn2)cc1 | 0 | i | i | i | i
Cc1nc2ccccc2n1-c1ccccc1 | 2 | i | i | i | i
O=C(O)/C=C/C(=O)N(CC1CCCO1)C1CC(=O)N(c2c(Cl)cccc2Cl)C1=O (stereo not drawn) | -5 | i | i | i | i
COc1ccccc1-n1nnnc1SC(C)C(=O)NC1CCCC1 (stereo not drawn) | -17 | i | i | i | i
CCOCCCNc1ncnc2c1nc1n2CCCC1 | -10 | i | i | i | i
COc1cc([N+](=O)[O-])ccc1NC(=O)CC(C)C | -11 | i | i | i | i
Cc1ccc(NC(=O)COc2ccccc2CNC(C)(C)CC(C)(C)C)cc1 | -19 | i | i | 8* | i
COc1ccccc1OCC(=O)NNC(=O)Nc1ccc(Cl)cc1 | -11 | i | i | i | i
CCN(CC)c1ccc2cc(S(=O)(=O)c3ccc(Cl)cc3)c(=O)oc2c1 | -8 | i | i | 10* | i
O=C(Cc1ccc(NS(=O)(=O)c2ccc(F)cc2)cc1)NCc1cccnc1 | -4 | i | i | i | i
Cc1ccc(N=Nc2ccc(O)c3ncccc23)cc1C | -1 | 11* | i | i | i
CN1C(=O)/C(=N\OC(=O)c2cccc3ccccc23)c2ccccc21 | 11* | 18* | i | i | i
CCOC(=O)CSc1nc2c(sc(=S)n2Cc2ccco2)c(=O)n1-c1ccccc1 | -5 | i | -11* | i | i
O=C(Nc1nccs1)c1cn(-c2ccccc2)nc1-c1ccccc1 | -3 | i | i | i | i

Screening data from PubChem.
